From ChEMBL document CHEMBL1949637, “Anticancer effects of the metabolic products of the resveratrol analogue, DMU-212: structural requirements for potency” (Eur J Med Chem, 2011)
The source made the active and inactive calls. The calls are words filed in the database; no cut-off is given here.

Assays:
Type in all cases: functional, cell-based
HepG2 [1] = test: Cytotoxicity against human HepG2 cells up to 20 uM after 96 hrs by MTT assay
MCF7 [2] = test: Cytotoxicity against human MCF7 cells up to 20 uM after 96 hrs by MTT assay
MCF7 [3] = test: Induction of apoptosis in human MCF7 cells assessed as down-regulation of Bcl-xL mRNA level after 24 hrs by RT-PCR analysis
MCF7 [4] = test: Downregulation of beta-tubulin expression in human MCF7 cells at >30 uM after 24 hrs by Western blot analysis
Procedure, shortened: (§1)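 MCF-7 or HepG2 cells seeded at 3 × 10⁵ cells/mL in 6-well plates and treated 24 h at 37 °C with 0, 30, 40 or 50 μM. Lysed in buffer with protease inhibitors and 1 mM DTT, then sonicated. Lysates run on SDS-PAGE (10% resolving gel), wet-blotted to PVDF and probed overnight at 4 °C. Antibodies were anti-β-tubulin 1:400, p53 1:200, cyclin D1 1:200; β-actin 1:400 served as loading reference. Detection by ECL.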

MCF7 [5] = test: Induction of apoptosis in human MCF7 cells assessed as increase of ratio of Bax to Bcl-xL mRNA level at 30 to 40 uM after 24 hrs by RT-PCR analysis
HeLa [6] = test: Cytotoxicity against human HeLa cells after 96 hrs by MTT assay
Procedure, shortened: (§2)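 Cells plated in 96-well plates and allowed 24 h growth. Medium was replaced with serial dilutions, 0.079–20 μM, for 96 h. Viability read spectrophotometrically by MTT reduction. IC₅₀ values taken from at least 3 experiments. MCF-7 cells were kept in RPMI-1640 and HepG2/HeLa in DMEM, each with 10% heat-inactivated FCS.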

HepG2 [7] = test: Cell cycle arrest in human HepG2 cells assessed as accumulation at S phase at 10 uM after 24 hrs using propidium iodide staining by flow cytometry
Procedure, shortened: (§3)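 Cells cultured in T75 flasks, serum-starved 24 h, then exposed to 10 μM for 24 h. Trypsinised, washed in PBS and fixed in 70% ethanol for at least 2 h. Stained with propidium iodide 50 μg/mL containing RNase A 100 μg/mL. DNA content read by flow cytometry on at least 10,000 events. Percentage of cells in each phase recorded.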

HepG2 [8] = test: Cell cycle arrest in human HepG2 cells assessed as accumulation at G2/M phase at 10 uM after 24 hrs using propidium iodide staining by flow cytometry; procedure, shortened: as §3
HepG2 [9] = test: Downregulation of beta-tubulin expression in human HepG2 cells at >30 uM after 24 hrs by Western blot analysis; procedure, shortened: as §1
HepG2 [10] = test: Upregulation of p53 protein expression in human HepG2 cells after 24 hrs by Western blot analysis; procedure, shortened: as §1
MCF7 [11] = test: Cell cycle arrest in human MCF7 cells assessed as accumulation at S phase at 10 uM after 24 hrs using propidium iodide staining by flow cytometry; procedure, shortened: as §3
MCF7 [12] = test: Cell cycle arrest in human MCF7 cells assessed as accumulation at G1 phase at 10 uM after 24 hrs using propidium iodide staining by flow cytometry; procedure, shortened: as §3
HepG2 [13] = test: Cell cycle arrest in human HepG2 cells assessed as accumulation at G1 phase at 10 uM after 24 hrs using propidium iodide staining by flow cytometry; procedure, shortened: as §3
MCF7 [14] = test: Antimitotic activity in human MCF7 cells assessed as effect on beta-tubulin distribution at 10 uM after 24 hrs by immunofluorescence staining
Procedure, shortened: (§4)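 MCF-7 cells seeded on coverslips in 24-well plates, 8 × 10⁴ cells/well, exposed to 10 or 30 μM for 24 or 48 h. Fixed, permeabilised, then stained 1 h at room temperature with anti-β-tubulin (1:200 in PBS/1% FBS). Secondary was AlexaFluor-conjugated anti-mouse IgG (1:500), 1 h in the dark. Read by fluorescence microscopy.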

HepG2 [15] = test: Downregulation of cyclin D1 expression in human HepG2 cells after 24 hrs by Western blot analysis; procedure, shortened: as §1
MCF7 [16] = test: Upregulation of p53 protein expression in human MCF7 cells after 24 hrs by Western blot analysis; procedure, shortened: as §1
MCF7 [17] = test: Downregulation of cyclin D1 expression in human MCF7 cells after 24 hrs by Western blot analysis; procedure, shortened: as §1
MCF7 [18] = test: Cell cycle arrest in human MCF7 cells assessed as accumulation at G2/M phase at 10 uM after 24 hrs using propidium iodide staining by flow cytometry; procedure, shortened: as §3
HepG2 [19] = test: Induction of apoptosis in human HepG2 cells assessed as upregulation of Bax mRNA level after 24 hrs by RT-PCR analysis
MCF7 [20] = test: Induction of apoptosis in human MCF7 cells assessed as nuclear fragmentation at 10 uM after 24 hrs using DAPI staining by immunofluorescence method
Procedure, shortened: (§5)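 MCF-7 cells grown on coverslips (8 × 10⁴ cells/well) and treated 24 h at 10 or 30 μM. Fixed, permeabilised and processed as for β-tubulin immunostaining. DAPI working solution applied at 1:100 for 5 min. Fragmented nuclei scored by fluorescence microscopy.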

HeLa [21] = test: Cell cycle arrest in human HeLa cells assessed as accumulation at G2/M phase at 10 uM after 24 hrs using propidium iodide staining by flow cytometry; procedure, shortened: as §3
MCF7 [22] = test: Antimitotic activity in human MCF7 cells assessed as decrease in localization of beta-tubulin expression around cell nucleus at 30 uM after 48 hrs by immunofluorescence staining; procedure, shortened: as §4
MCF7 [23] = test: Induction of apoptosis in human MCF7 cells assessed as upregulation of Bax mRNA level after 24 hrs by RT-PCR analysis
MCF7 [24] = test: Induction of apoptosis in human MCF7 cells assessed as nuclear fragmentation at 30 uM after 24 hrs using DAPI staining by immunofluorescence method; procedure, shortened: as §5
HepG2 [25] = test: Induction of apoptosis in human HepG2 cells assessed as increase of ratio of Bax to Bcl-xL mRNA level at 20 to 40 uM after 24 hrs by RT-PCR analysis
HepG2 [26] = test: Induction of apoptosis in human HepG2 cells assessed as effect on Bcl-xL mRNA level after 24 hrs by RT-PCR analysis
MCF7 [27] = test: Antimitotic activity in human MCF7 cells assessed as decrease in localization of beta-tubulin expression around cell nucleus at 30 uM after 24 hrs by immunofluorescence staining; procedure, shortened: as §4
MCF7 [28] = test: Cytotoxicity against human MCF7 cells after 96 hrs by MTT assay; details: MCF7, 96 h; procedure, shortened: as §2
HepG2 [29] = test: Cytotoxicity against human HepG2 cells after 96 hrs by MTT assay; details: HepG2, 96 h; procedure, shortened: as §2

COc1ccc(/C=C/c2cc(OC)c(O)c(OC)c2)cc1
Activity (HepG2 [1]): inactive | Activity (MCF7 [2]): inactive

COc1ccc(/C=C/c2cc(OC)c(OC)c(OC)c2)cc1O
Activity (MCF7 [3]): Active | Activity (MCF7 [4]): Active | Activity (MCF7 [5]): Active | Activity (HepG2 [1]): Active | Activity (MCF7 [2]): Active | Activity (HeLa [6]): Active | Activity (HepG2 [7]): Active | Activity (HepG2 [8]): Active | Activity (HepG2 [9]): Active | Activity (HepG2 [10]): Dose-dependent effect | Activity (MCF7 [11]): Active | Activity (MCF7 [12]): Active | Activity (HepG2 [13]): Active | Activity (MCF7 [14]): inactive | Activity (HepG2 [15]): Dose-dependent effect | Activity (MCF7 [16]): Dose-dependent effect | Activity (MCF7 [17]): Dose-dependent effect | Activity (MCF7 [18]): Active | Activity (HepG2 [19]): Dose-dependent effect | Activity (MCF7 [20]): inactive | Activity (HeLa [21]): Active | Activity (MCF7 [22]): Active | Activity (MCF7 [23]): Dose-dependent effect | Activity (MCF7 [24]): Active | Activity (HepG2 [25]): Active | Activity (HepG2 [26]): inactive | Activity (MCF7 [27]): Active

COc1ccc(/C=C/c2cc(OC)c(OC)c(OC)c2)cc1
Activity (MCF7 [4]): Active | Activity (HeLa [6]): Active | Activity (HepG2 [7]): Active | Activity (HepG2 [8]): Active | Activity (HepG2 [9]): Active | Activity (HepG2 [10]): Dose-dependent effect | Activity (MCF7 [11]): Active | Activity (MCF7 [12]): Active | Activity (HepG2 [13]): Active | Activity (MCF7 [14]): inactive | Activity (HepG2 [15]): Dose-dependent effect | IC50 (MCF7 [28]): 300 nM | Activity (MCF7 [16]): Dose-dependent effect | Activity (MCF7 [17]): Dose-dependent effect | Activity (MCF7 [18]): Active | Activity (MCF7 [20]): inactive | Activity (HeLa [21]): Active | Activity (MCF7 [22]): Active | IC50 (HepG2 [29]): 300 nM | Activity (MCF7 [24]): Active | Activity (MCF7 [27]): Active

COc1ccc(/C=C/c2cc(O)c(OC)c(OC)c2)cc1
Activity (HepG2 [1]): inactive | Activity (MCF7 [2]): inactive

COc1cc(/C=C/c2ccc(O)cc2)cc(OC)c1OC
Activity (HepG2 [1]): inactive | Activity (MCF7 [2]): inactive
